The values that follow come from ChEMBL document CHEMBL2346591, “Oxadiazole-isopropylamides as potent and noncovalent proteasome inhibitors” (J Med Chem, 2013).

Active and inactive are the calls of the source. The calls are words filed in the database; no cut-off is given here.

A short description of assay [1]: Inhibition of chymotrypsin-like activity of rabbit 20s proteasome beta5 subunit using Suc-Leu-Leu-Val-Tyr-AMC as substrate after 1 hr by fluorescence assay. Set-up: species or system Oryctolagus cuniculus.
The subject of another assay is MDA-MB-468. The assay can be described thus: Cytotoxicity against human MDA-MB-468 cells assessed as decrease in cell survival after 120 hrs by MTT assay. The format is functional, cell-based. In outline: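 MDA-MB-468 cells (DMEM, 10% FBS, penicillin/streptomycin, 37 °C, 5% CO2) attached overnight, then exposed 120 h to varying inhibitor concentrations; medium replaced with complete medium containing 1 mg/ml MTT for 3 h at 37 °C, DMSO solubilisation, absorbance at 540 nm. IC50 from a four-parameter curve fit of % inhibition versus concentration.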
On the technique in general: Formazan colour is commonly taken as a measure of viable cells.

Assay [2] in a line: Inhibition of postglutamyl-peptide-hydrolysis-like activity of rabbit 20s proteasome beta1 subunit using benzyloxycarbonyl Z-Leu-Leu-Glu-AMC as substrate after 1 hr by fluorescence assay. Set-up: species or system Oryctolagus cuniculus. In outline:
(§1)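 Purified rabbit 20S proteasome at 1 nM, with or without compound, incubated 1 h at 37 °C in 50 mM Tris-HCl pH 7.6 with fluorogenic AMC peptide: 20 µM […] (CT-L), Bz-Val-Gly-Arg-AMC (T-L) or Z-Leu-Leu-Glu-AMC (PGPH-L).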

Assay [3] can be described thus: Inhibition of trypsin-like activity of rabbit 20s proteasome beta2 subunit using Bz-Val-Gly-Arg-AMC as substrate after 1 hr by fluorescence assay. On the set-up: species or system Oryctolagus cuniculus. The method, boiled down: as §1
The species named for assay [4] is Oryctolagus cuniculus. Briefly: Inhibition of chymotrypsin-like activity of rabbit 20s proteasome beta5 subunit using Suc-Leu-Leu-Val-Tyr-AMC as substrate at 10 uM after 1 hr by fluorescence assay. The method, boiled down:
as §1

For assay [5], the species on record is Oryctolagus cuniculus. Briefly: Covalent binding affinity to rabbit 20s proteasome beta5 subunit assessed as modification of TTTLAFK peptide after 30 mins by LC-MS/MS analysis. The method, boiled down:
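Purified rabbit 20S proteasome (1 nM) incubated with inhibitor in 50 mM Tris-HCl pH 7.6 for 30 min at room temperature; acetonitrile added, then trypsin (enzyme:substrate 1:50) digestion for 4 h at 37 °C; peptides concentrated, C18 tip-extracted, then LC/MS-MS checking the N-terminal Thr-1 TTTLAFK peptide for modification versus vehicle (DMSO).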

Assay [6] is filed under the species Oryctolagus cuniculus. The assay can be described thus: Reversible inhibition of chymotrypsin-like activity of rabbit 20s proteasome beta5 subunit at 2.5 uM after 18 hrs by dialysis method.
Assay [7] has as its target T1, Proteasome Macropain subunit MB1 (Homo sapiens, UniProt P28074).
T1 sequence (P28074 whole entry): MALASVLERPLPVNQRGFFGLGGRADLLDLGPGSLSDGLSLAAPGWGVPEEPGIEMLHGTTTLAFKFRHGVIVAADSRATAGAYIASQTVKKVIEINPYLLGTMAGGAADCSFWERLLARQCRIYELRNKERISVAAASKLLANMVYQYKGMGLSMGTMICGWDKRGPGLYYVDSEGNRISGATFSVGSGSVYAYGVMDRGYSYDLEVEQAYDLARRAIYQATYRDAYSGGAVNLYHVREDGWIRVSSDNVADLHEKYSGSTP
The assay can be described thus: (§2) Inhibition of chymotrypsin-like activity of proteasome beta5 subunit in human MDA-MB-468 cells using Suc-Leu-Leu-Val-Tyr-AMC as substrate after 2 hrs by fluorescence assay. The format is cell-based.

The target in assay [8] is T2, Proteasome Macropain subunit MB1 (Homo sapiens) (UniProt P28074).
T2 sequence (whole entry): T1 sequence (P28074 whole entry)
Described as §2. The format is cell-based.

The species entered for assay [9] is Oryctolagus cuniculus. The assay can be described thus: Reversible inhibition of chymotrypsin-like activity of rabbit 20s proteasome beta5 subunit assessed as residual activity at 10 uM after 2 hrs by dialysis method relative to control.
For assay [10], the species on record is Oryctolagus cuniculus. Briefly: Reversible inhibition of chymotrypsin-like activity of rabbit 20s proteasome beta5 subunit assessed as residual activity at 10 uM after 20 mins by dialysis method relative to control.

`Cc1ccc(OCC(=O)N(Cc2nc(-c3ccc(C(F)(F)F)cc3)no2)C(C)C)cc1`: the IC50 in assay [1] stood at 970 nM. In other words, the sub-micromolar range.
On to `CCCc1ccc(OCC(=O)N(Cc2nc(-c3cccnc3)no2)C(C)C)cc1`, for which the result with MDA-MB-468 was Active. The values for the IC50 in assay [2], in [3] and in assay [1] were greater than 100000 nM, greater than 100000 nM and 27 nM, respectively.
`Cc1ccc(OCC(=O)N(Cc2nc(-c3ccc(C)cc3)no2)C(C)(C)C)cc1`: the inhibition entry in the assay filed under Oryctolagus cuniculus [4] is “inactive”.
`CCCc1ccc(OCC(=O)N(Cc2nc(-c3ncccn3)no2)C(C)C)cc1` gave an IC50 in [1] of 1270 nM.
On to `Cc1ccc(OCC(=O)N(C)Cc2nc(-c3ccc(C)cc3)no2)cc1`, for which the IC50 in assay [1] worked out at 29900 nM. Against the preceding molecule, the IC50 is about 24-fold higher.
The same measure, in the same setting: as for `Cc1ccc(-c2noc(CN(C(=O)COc3ccccc3)C(C)C)n2)cc1`, the figure is 8500 nM; as for `Cc1ccc(OCC(=O)N(Cc2nc(-c3ccccn3)no2)C(C)C)cc1`, 3750 nM.
Take `CCCc1ccc(OCC(=O)N(Cc2nc(-c3ccc(C)cc3)no2)C(C)C)cc1`: in [1], half-maximal inhibition (IC50) was put at 273 nM.
Still for that read-out and setting: as for `Cc1ccc(OCC(=O)N(Cc2nc(-c3ccccc3)no2)C(C)C)cn1`, the figure is 4000 nM; as for `CC(C)N(Cc1nc(-c2ccccc2)no1)C(=O)COc1ccc(C(F)(F)F)cc1`, 430 nM.
On to `CC(C)N(Cc1nc(-c2ccccc2)no1)C(=O)COc1ccc(C(=O)OC(C)(C)C)cc1`, for which, in the assay listed under Oryctolagus cuniculus [4], the inhibition result was “inactive”.
Consider `CC(=O)N[C@@H](CSC(=O)[C@]1([C@@H](O)C(C)C)NC(=O)[C@H](C)[C@@H]1O)C(=O)O`, for which the outcome in the assay filed under Oryctolagus cuniculus [5] was Active. In the assay filed under Oryctolagus cuniculus [6], the inhibition result was “inactive”.
`Cc1ccc(OCC(=O)N(Cc2nc(-c3ccc(C)cc3)no2)CC(C)C)cc1` had an IC50 in assay [1] of 2370 nM. This counts as single-digit micromolar.
Regarding `CC(C)N(Cc1nc(-c2ccccc2)no1)C(=O)COc1ccc(C(=O)O)cc1`, the inhibition entry in the assay filed under Oryctolagus cuniculus [4] was “inactive”.
In assay [1], `CC(C)c1ccc(OCC(=O)N(Cc2nc(-c3cccnc3)no2)C(C)C)cc1` yielded an IC50 of 440 nM.
The same measure, in the same setting: in the case of `CC(C)N(Cc1nc(-c2ccccc2)no1)C(=O)COc1ccc(O)cc1` it was 10100 nM; in that of `CC(C)N(Cc1nc(-c2ccccc2)no1)C(=O)CCc1ccc(C(F)(F)F)cc1`, 53500 nM.
Same read-out and setting: as for `Cc1ccc(NCC(=O)N(Cc2nc(-c3ccccc3)no2)C(C)C)cc1`, the figure is 5670 nM.
As for `CC(C)N(Cc1nc(-c2cccnc2)no1)C(=O)c1cc2ccccc2o1`, half-maximal inhibition in assay [1] (IC50) required 379 nM.
With `Cc1ccc(OCC(=O)NCc2nc(-c3ccc(C)cc3)no2)cc1`, in the assay filed under Oryctolagus cuniculus [4], the inhibition result was “inactive”.
As to `Cc1ccccc1OCC(=O)N(Cc1nc(-c2ccccc2)no1)C(C)C`, in the assay listed under Oryctolagus cuniculus [4], the inhibition entry was “inactive”.
`CCCCCc1ccc(OCC(=O)N(Cc2nc(-c3cccnc3)no2)C(C)C)cc1` gave an IC50 in assay [1] of 120 nM.
Take `Cc1ccc(OCC(=O)N(CCc2nc(-c3ccccc3)no2)C(C)C)cc1`: the inhibition result in the assay filed under Oryctolagus cuniculus [4] was “inactive”.
`CC(C)N(Cc1nc(-c2ccc(C(F)(F)F)cc2)no1)C(=O)COc1ccc(C(F)(F)F)cc1` showed a 50% inhibitory concentration (IC50) in [1] of 2530 nM.
The same measure, in the same setting: as for `CC(C)N(Cc1nc(-c2cccnc2)no1)C(=O)COc1ccc(O)cc1`, the figure is 980 nM.
Same read-out and setting: as for `CC(C)N(Cc1nc(-c2ccc(Cl)cc2)no1)C(=O)COc1ccc(Cl)cc1`, the figure is 1070 nM; as for `CC(C)N(Cc1nc(-c2ccc(Cl)cc2)no1)C(=O)COc1ccc(C(F)(F)F)cc1`, 940 nM; as for `Cc1ccc(OCC(=O)N(Cc2nc(-c3cccnc3)no2)C(C)C)cc1`, 220 nM.
Same read-out and setting: as for `Cc1ccc(-c2noc(CN(C(=O)COc3ccc(C(F)(F)F)cc3)C(C)C)n2)cc1`, the figure is 1080 nM; as for `Cc1ccc(-c2noc(CN(C(=O)COc3ccc(Cl)cc3)C(C)C)n2)cc1`, 1120 nM.
Consider `Cc1ccc(OCC(=O)N(Cc2nc(-c3ccc(C)cc3)no2)C(C)C)cc1`, for which the outcome in the assay listed under Oryctolagus cuniculus [5] was inactive. Besides, the result in the assay on MDA-MB-468 was Active. For the same molecule, the half-inhibitory concentration (IC50) in assay [7] was 3500 nM; in [2] it was greater than 100000 nM; in [3] it was greater than 100000 nM; in [1], 600 nM. In assay [8], the inhibition result was “Dose-dependent effect”. The Activity was 100% in the assay filed under Oryctolagus cuniculus [9] and greater than 70% in the assay listed under Oryctolagus cuniculus [10].
`CCN(Cc1nc(-c2ccc(C)cc2)no1)C(=O)COc1ccc(C)cc1` yielded a half-maximal inhibitory concentration (IC50) in assay [1] of 6040 nM.
The same measure, in the same setting: in the case of `CCCc1ccc(OCC(=O)N(Cc2nc(-c3cnccn3)no2)C(C)C)cc1` it was 105 nM; in that of `CCCCc1ccc(OCC(=O)N(Cc2nc(-c3cnccn3)no2)C(C)C)cc1`, 107 nM.
Same read-out and setting: as for `Cc1ccc(OCC(=O)N(Cc2nc(-c3ccc(Cl)cc3)no2)C(C)C)cc1`, the figure is 450 nM; as for `CC(C)N(Cc1nc(-c2cccnc2)no1)C(=O)COc1ccccc1`, 2710 nM; as for `CC(C)Cc1ccc(OCC(=O)N(Cc2nc(-c3cccnc3)no2)C(C)C)cc1`, 140 nM.
Consider `CCc1ccc(OCC(=O)N(Cc2nc(-c3ccccc3)no2)C(C)C)cc1`, for which, in [1], half-maximal inhibition (IC50) was put at 260 nM. This IC50 lies about 1.9-fold higher than the previous one.
The same measure, in the same setting: in the case of `Cc1ccc(OCC(=O)N(Cc2nc(-c3ccccc3)no2)C(C)C)cc1` it was 310 nM; in that of `CCCCc1ccc(OCC(=O)N(Cc2nc(-c3cccnc3)no2)C(C)C)cc1`, 39 nM.
Consider `Cc1ccc(OCC(=O)N(Cc2nc(-c3ccc(C)cc3)no2)C2CC2)cc1`, for which the inhibition result in the assay listed under Oryctolagus cuniculus [4] was “inactive”.
Molecule `Cc1ccc(OCC(=O)N(Cc2nc(-c3ccncc3)no2)C(C)C)cc1` yielded an IC50 in assay [1] of 370 nM.
Same read-out and setting: in the case of `CC(C)N(Cc1nc(-c2cccnc2)no1)C(=O)COc1ccc(C(C)(C)C)cc1` it was 46500 nM.
Take `Cc1ccc(CNC(=O)N(Cc2nc(-c3ccccc3)no2)C(C)C)cc1`: the inhibition entry in the assay filed under Oryctolagus cuniculus [4] is “inactive”.
Still for that read-out and setting: as for `CC(C)N(Cc1nc(-c2ccccc2)no1)C(=O)COc1ccc(-c2ccccc2)cc1`, the entry is “inactive”.
In assay [1], `CCCCCCc1ccc(OCC(=O)N(Cc2nc(-c3cccnc3)no2)C(C)C)cc1` gave an IC50 of 430 nM. This counts as sub-micromolar.
The same measure, in the same setting: as for `CC(C)N(Cc1nc(-c2ccc(C(F)(F)F)cc2)no1)C(=O)COc1ccccc1`, the figure is 11200 nM.
Still for that read-out and setting: as for `CC(C)N(Cc1nc(-c2ccc(C(F)(F)F)cc2)no1)C(=O)COc1ccc(Cl)cc1`, the figure is 1410 nM; as for `CC(C)N(Cc1nc(-c2ccccc2)no1)C(=O)COc1ccc(Cl)cc1`, 510 nM.
On to `CC(C)N(Cc1nc(-c2ccccc2)no1)C(=O)COc1ccc2cc(Br)ccc2c1`, for which the inhibition result in the assay filed under Oryctolagus cuniculus [4] was “inactive”.
`CC(C)N(Cc1nc(-c2ccccc2)no1)C(=O)COc1ccc(F)cc1` gave an IC50 in assay [1] of 10100 nM.
On the same count and under the same terms, as for `CCc1ccc(OCC(=O)N(Cc2nc(-c3cccnc3)no2)C(C)C)cc1`, the figure is 99 nM; as for `CC(C)N(Cc1nc(-c2cccnc2)no1)C(=O)COc1ccc(Cl)cc1`, 140 nM; as for `CC(C)N(Cc1nc(-c2cccnc2)no1)C(=O)COc1ccc(C2CCCCC2)cc1`, 1360 nM.
Same read-out and setting: in the case of `CC(C)N(Cc1nc(-c2ccccc2)no1)C(=O)COc1ccccc1` it was 6200 nM.
For `Cc1cccc(OCC(=O)N(Cc2nc(-c3ccccc3)no2)C(C)C)c1`, in the assay listed under Oryctolagus cuniculus [4], the inhibition entry is “inactive”.
With `CC(C)N(Cc1nc(-c2cccnc2)no1)C(=O)COc1ccc(F)cc1`, half-maximal inhibition in assay [1] (IC50) was put at 1930 nM.

Broadly, the IC50 is the point on the concentration scale where inhibition reaches its midpoint. Low readings indicate greater potency in that assay, high ones weaker potency in that assay.
